Data on nine compounds can be found in ChEMBL document CHEMBL1133085, “Synthesis, antibacterial, and cytotoxic evaluation of certain 7-substituted norfloxacin derivatives” (2000).

Values after ≈ are worked out from the molar mass of the structure shown.

Type in all cases: functional
A short description of assay [1]: Mean value (average log GI50) over all cell lines tested. In short, it runs like this:
(§1)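 NCI in vitro human tumour cell line panel screen. Growth inhibition is expressed as log GI₅₀ (M), the concentration reducing cell growth to 50% of controls. The mean is the average log GI₅₀ across all cell lines tested.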

In assay [2] the test system is UO-31. Put plainly: In vitro inhibitory activity for human renal cancer cell line UO-31 was determined. In short, it runs like this:
as §1

Assay [3] relates to CAKI-1. Put plainly: In vitro inhibitory activity for human renal cancer cell line CAK-1 was determined. In short, it runs like this:
as §1

The subject of assay [4] is Proteus vulgaris. Nature of the assay: In vitro antimicrobial activity against Proteus vulgaris was determined. In short, it runs like this: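 MIC determined in Mueller-Hinton broth inoculated at 1-5 × 10⁵ CFU/mL. DMSO serial dilutions of compounds were used, with a top final concentration of 300 µM and DMSO at most 1%. Incubation was at 37 °C for 20-72 h. Growth was judged by turbidity or microscopy. Vehicle and reference controls were included, with duplicate assays.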

Assay [5] concerns Staphylococcus aureus. Put plainly: In vitro antimicrobial activity against Staphylococcus aureus (methicillin-resistant) was determined. In short, it runs like this: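 MRSA in Mueller-Hinton broth at 1-5 × 10⁵ CFU/mL. Compound serial dilutions in 100% DMSO were added 1:100, giving a maximal test concentration of 300 µM and at most 1% DMSO. Plates were held 20-72 h at 37 °C. MIC (µM) was taken from visual turbidity or microscopic growth. Vehicle and reference-agent controls; run in duplicate.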

Assay [6] deals with Klebsiella pneumoniae. Put plainly: In vitro antimicrobial activity against Klebsiella pneumoniae was determined. In short, it runs like this:
(§2)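 Broth microdilution MIC in nutrient broth with 1-5 × 10⁵ CFU/mL inoculum. Compounds were dissolved in 100% DMSO and serially diluted in DMSO, starting at 300 µM final with at most 1% DMSO. Plates were incubated at 37 °C for 20-72 h. MIC was read by visual turbidity or microscopy. Vehicle and reference controls were included, and tests were run in duplicate.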

For assay [7], the system named is RXF 393. Nature of the assay: In vitro inhibitory activity for human renal cancer cell line RXF-393 was determined. In short, it runs like this: as §1
Assay [8] deals with Pseudomonas aeruginosa. Put plainly: In vitro antimicrobial activity against Pseudomonas aeruginosa was determined. In short, it runs like this: as §2
The test system of assay [9] is Escherichia coli. Put plainly: In vitro antimicrobial activity against Escherichia coli was determined. In short, it runs like this: as §2
Assay [10] has as its system Enterococcus faecalis. Nature of the assay: In vitro antimicrobial activity against Enterococcus faecalis (vancomycin-resistant) was determined. In short, it runs like this: (§3)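 Broth dilution in tryptic soy broth with 7% calf serum against clinical isolates (vancomycin-resistant E. faecalis; erythromycin/ampicillin-resistant S. pneumoniae) at 1-5 × 10⁵ CFU/mL. DMSO serial dilutions were added 1:100, giving a top concentration of 300 µM and at most 1% DMSO. Incubated 20-72 h at 37 °C. MIC (µM) read by visual turbidity or microscopy. Vehicle and reference controls; duplicate.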

Assay [11] is described as follows: In vitro antimicrobial activity against Mycobacterium ranae was determined. In short, it runs like this: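 MIC determined in brain heart infusion broth containing 1-5 × 10⁵ CFU/mL. Compounds in DMSO were serially diluted, starting at 300 µM final with 1% DMSO maximum. Incubation was at 37 °C for 20-72 h, with visual turbidity or microscope read-out. Vehicle and reference controls were included, and assays were run in duplicate.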

Assay [12] in a line: In vitro antimicrobial activity against […] (erythromycin and ampicillin-resistant) was determined. The settings on record: Streptococcus pneumoniae. In short, it runs like this: as §3

What is called GI50 is the concentration that inhibits growth by half. The low end stands for more potent growth inhibition, the high end for less potent growth inhibition. For orientation: MIC means the lowest concentration found to suppress growth.

For `C=C1CC(CN2CCN(c3cc4c(cc3F)c(=O)c(C(=O)O)cn4CC)CC2)(c2ccc(OC)cc2)OC1=O` (configuration not stated), the Mean in assay [1] is recorded as -5.19. For the same compound, the values for the GI50 in assay [2] and in assay [3] were 2750 nM and 5130 nM, respectively.
As for `CCn1cc(C(=O)O)c(=O)c2cc(F)c(N3CCN(C/C(C)=N/O)CC3)cc21`, the MIC amounted to 2 µM (≈ 0.781 µg/mL) in [4]; 0.51 µM (≈ 0.199 µg/mL) in [5]; 0.13 µM (≈ 0.0508 µg/mL) in assay [6]; 16 µM (≈ 6.25 µg/mL) in [8]; 0.51 µM (≈ 0.199 µg/mL) in [9]; 30 µM (≈ 11.7 µg/mL) in assay [10]. Moreover, the results for the MIC in assay [11] and in assay [12] were 32 µM (≈ 12.5 µg/mL) and 30 µM (≈ 11.7 µg/mL), respectively. In [1], this compound displayed a Mean above -4. The GI50 was above 100000 nM in [7], 39800 nM in assay [2] and above 100000 nM in [3].
Turning to `CCn1cc(C(=O)O)c(=O)c2cc(F)c(N3CCN(C/C(=N/O)c4ccccc4)CC3)cc21`, the MIC was 3.45 µM (≈ 1.56 µg/mL) in assay [4]; 0.44 µM (≈ 0.199 µg/mL) in [5]; 0.22 µM (≈ 0.0995 µg/mL) in assay [6]; 13.8 µM (≈ 6.24 µg/mL) in assay [8]; 0.86 µM (≈ 0.389 µg/mL) in assay [9]; above 200 µM in [10]. Besides, the MIC in assay [11] was 55.3 µM (≈ 25 µg/mL); in [12] it was above 200 µM. Also, the Mean in [1] was -4.53. Further, the GI50 is 36300 nM in assay [7], 309 nM in [2] and 32400 nM in assay [3].
For the compound `CCn1cc(C(=O)O)c(=O)c2cc(F)c(N3CCN(CC(=O)c4ccc(OC)cc4)CC3)cc21`, the MIC in assay [4] was 0.83 µM (≈ 0.388 µg/mL); in [5], 6.7 µM (≈ 3.13 µg/mL); in assay [6], 0.053 µM (≈ 0.0248 µg/mL); in assay [8], 13.4 µM (≈ 6.26 µg/mL); in assay [9], 0.83 µM (≈ 0.388 µg/mL); in [10], above 200 µM. For the same compound, the MIC in assay [11] and in assay [12] was above 200 µM throughout.
For `C=C1CC(CN2CCN(c3cc4c(cc3F)c(=O)c(C(=O)O)cn4CC)CC2)(c2ccccc2)OC1=O` (configuration not stated), the MIC was above 200 µM in assay [4]; 1.54 µM (≈ 0.779 µg/mL) in assay [5]; 12.4 µM (≈ 6.27 µg/mL) in assay [6]; above 200 µM in assay [8]; 98.9 µM (≈ 50 µg/mL) in assay [9]; above 200 µM in assay [11]. In assay [1], this compound yielded a Mean of -5.47. For the same compound, the GI50 in [2] is 1580 nM; in assay [3] it was 1860 nM.
On to `CCn1cc(C(=O)O)c(=O)c2cc(F)c(N3CCN(C/C(=N/O)c4ccc(F)cc4)CC3)cc21`, for which the MIC was 6.38 µM (≈ 3 µg/mL) in [4]; 2.13 µM (≈ 1 µg/mL) in assay [5]; 0.21 µM (≈ 0.0988 µg/mL) in assay [6]; above 200 µM in [8]; 6.38 µM (≈ 3 µg/mL) in assay [9]; above 200 µM in assay [10]. Besides, the minimum inhibitory concentration (MIC) in assay [11] and in [12] was above 200 µM each time. Moreover, in assay [1], the Mean is listed as -4.67. Moreover, the GI50 was 170 nM in [7], 132 nM in assay [2] and 1910 nM in assay [3].
On to `CCn1cc(C(=O)O)c(=O)c2cc(F)c(N3CCN(C/C(=N\O)c4ccc(Cl)cc4)CC3)cc21`, for which the MIC in [4] was 6.16 µM (≈ 3 µg/mL); in assay [5], above 200 µM; in assay [6] it was 0.21 µM (≈ 0.102 µg/mL); in assay [8], above 200 µM; in assay [9], 6.16 µM (≈ 3 µg/mL); in assay [10] it was above 200 µM. The minimum inhibitory concentration (MIC) in [11] and in [12] was above 200 µM each time. The compound also returned a Mean in assay [1] of -5.03. Moreover, the concentration for 50% growth inhibition (GI50) in [7] is 724 nM; in assay [2], 28.8 nM; in assay [3], 398 nM.
Regarding `CCn1cc(C(=O)O)c(=O)c2cc(F)c(N3CCN(C/C(=N\O)c4ccc(OC)cc4)CC3)cc21`, the MIC in assay [4] was 3.23 µM (≈ 1.56 µg/mL); in [5], 0.41 µM (≈ 0.198 µg/mL); in [6] it was 0.027 µM (≈ 0.013 µg/mL); in assay [8], 25.9 µM (≈ 12.5 µg/mL); in assay [9], 1.62 µM (≈ 0.782 µg/mL); in assay [10] it was 3.23 µM (≈ 1.56 µg/mL). Besides, the values for the MIC in [11] and in assay [12] were 104 µM (≈ 50.2 µg/mL) and 13 µM (≈ 6.27 µg/mL), respectively. The compound also showed a Mean in assay [1] of -4.5. The concentration for 50% growth inhibition (GI50) was 550 nM in [2] and 6920 nM in assay [3].
Consider `CCn1cc(C(=O)O)c(=O)c2cc(F)c(N3CCNCC3)cc21` [NORFLOXACIN], for which the minimal inhibitory concentration (MIC) in assay [4] was found to be 0.16 µM (≈ 0.0511 µg/mL); in assay [5], 4.89 µM (≈ 1.56 µg/mL); in assay [6], 0.041 µM (≈ 0.0131 µg/mL); in assay [8], 1.22 µM (≈ 0.39 µg/mL); in assay [9] it was 0.63 µM (≈ 0.201 µg/mL); in assay [10] it was 9.8 µM (≈ 3.13 µg/mL). The MIC in assay [11] is 9.8 µM (≈ 3.13 µg/mL); in assay [12], 19.6 µM (≈ 6.26 µg/mL).
